Article PMC3228909 (Journal of medicinal chemistry, 2011)
Where “and” joins values, the source holds several entries; their conditions need not be identical. Equal entries are not always repeated. Where two headings read alike, the source gives them in different places.

Key:
[1] = molecular target: Aβ plaques in postmortem AD brain homogenates (Homo sapiens, UniProt P05067); assay type: binding
[2] = molecular target: Aβ plaques in CAA brain sections (Homo sapiens, UniProt P05067); assay: Thioflavin S fluorescent staining of neighboring CAA occipital brain sections
Method in brief: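 Brain sections fixed in 10% neutral buffered formalin for 1 hr. Autofluorescence quenched with 0.05% KMnO4, then bleached in 0.2% K2S2O5/0.2% oxalic acid. Stained 3–5 min with 0.025% thioflavin S in 40% ethanol, differentiated in 50% ethanol. Imaged by fluorescence microscopy with a CCD digital camera.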

[3] = molecular target: Aβ plaques in postmortem human brain sections (Homo sapiens, UniProt P05067); assay: In vitro autoradiography of postmortem human brain sections; assay type: binding
Method in brief: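 Frozen postmortem brains (confirmed CAA, AD, control) cut at 20 µm. Sections incubated 1 h with the 18F-labelled test compound in 40% ethanol. Washes: saturated Li2CO3 in 40% ethanol (2 min, twice), then 40% ethanol (2 min, once), then a 30 s water rinse. Dried sections exposed to film for 12–18 h; developed images digitized.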

[4] = normal mice, iv, cited from earlier work

Aβ plaques in postmortem AD brain homogenates, sequence (P05067 672-711 limits assumed): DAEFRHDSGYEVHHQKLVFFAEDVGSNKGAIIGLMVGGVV
Aβ plaques in postmortem human brain sections, sequence (P05067 672-711 limits assumed): as above
Aβ plaques in CAA brain sections, sequence (P05067 672-711 limits assumed): as above

In the case of `CNc1ccc(/C=C/c2ccc(OCCOCCOCCOCCOCCOCC(COCCOCCOCCOCCOCCOc3ccc(/C=C/c4ccc(NC)cc4)cn3)OCCF)nc2)cc1` [Compound 8b], the Ki [1] is reported as 3.24 nM.

For thioflavin S, the “Fluorescent staining of brain sections compared with [18F]8a autoradiography” value [2] was “same labeling of the major blood vessels”.

For `CNc1ccc(/C=C/c2ccc(OCCOCCOCC[18F])nc2)cc1` [[^18F]5, [^18F]florbetapir f 18], the “Autoradiographic labeling of brain sections” value ([3]; AD brain sections) is given as “labeled intensely”, the “Autoradiographic labeling of brain sections” value ([3]; healthy control (HC) brain sections) is given as “very low labeling” and the “Biodistribution, Blood” value ([4]; 2 min post injection) is given as 3.14 ± 0.69 % dose/gram. The “Biodistribution, Bone” value ([4]; 2 min post injection) was 1.43 ± 0.09 % dose/gram, the “Biodistribution, Brain (brain uptake)” value ([4]; 2 min post injection) was 7.8 % dose/gram and 7.77 ± 1.70 % dose/gram and the “Biodistribution, Kidney” value ([4]; 2 min post injection) was 10.9 ± 2.63 % dose/gram. The “Biodistribution, Liver” value ([4]; 2 min post injection) was 21.5 ± 1.07 % dose/gram, the “Biodistribution, Muscle” value ([4]; 2 min post injection) was 1.06 ± 0.39 % dose/gram and the “Biodistribution, Blood” value ([4]; 30 min post injection) was 2.80 ± 0.44 % dose/gram. For the same molecule, the “Biodistribution, Bone” value ([4]; 30 min post injection) was 1.22 ± 0.17 % dose/gram, the “Biodistribution, Brain” value ([4]; 30 min post injection) was 1.59 ± 0.22 % dose/gram and the “Biodistribution, Kidney” value ([4]; 30 min post injection) was 6.31 ± 0.58 % dose/gram. The “Biodistribution, Liver” value ([4]; 30 min post injection) was 12.9 ± 0.72 % dose/gram and the “Biodistribution, Muscle” value ([4]; 30 min post injection) was 1.78 ± 0.34 % dose/gram.

With `CNc1ccc(/C=C/c2ccc(OCCOCCOCCOCCOCCOCCOCC(COCCOCCOCCOCCOCCOCCOc3ccc(/C=C/c4ccc(NC)cc4)cn3)OCCF)nc2)cc1` [Compound 8c] the Ki [1] was 7.71 nM.
